Laboratory results: publication PMC3856871 (MedChemComm, 2012)
Entries after “also recorded” stand apart in the source; their conditions may differ.

Experiments:
[1] = system: p53 acetylation at lysine 382; experiment: Western blot on MCF-7 cells, p53 acetylation at lysine 382; assay type: cell-based; details: 24 h, 50 μM (Fig. 3)
[2] = system: MCF-7 breast carcinoma cell line; assay type: cell-based; details: MCF-7 cells, 50 μM, 24 h
acetyl-α-tubulin = experiment: Western blot on MCF-7 cells, acetylation status of α-tubulin; assay type: cell-based; details: 24 h; for acetyl-α-tubulin accumulation: 50 μM, comparison of SIRT inhibitors (Fig. 3)
Summary of the method: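 MCF-7 cells exposed 24 h to test compound at increasing concentrations […]. Acetylation of α-tubulin (SIRT2 biomarker) and of histone H3-K9 (SIRT1 biomarker) monitored in parallel.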

SIRT2 = target: T1, SIRT2 (Homo sapiens, UniProt Q8IXJ6); experiment: in vitro enzymatic fluorimetric assay, SIRT2 inhibitory activity; assay type: biochemical; details: for selectivity for SIRT2 over SIRT1: in vitro
T1 sequence (Q8IXJ6 1-389): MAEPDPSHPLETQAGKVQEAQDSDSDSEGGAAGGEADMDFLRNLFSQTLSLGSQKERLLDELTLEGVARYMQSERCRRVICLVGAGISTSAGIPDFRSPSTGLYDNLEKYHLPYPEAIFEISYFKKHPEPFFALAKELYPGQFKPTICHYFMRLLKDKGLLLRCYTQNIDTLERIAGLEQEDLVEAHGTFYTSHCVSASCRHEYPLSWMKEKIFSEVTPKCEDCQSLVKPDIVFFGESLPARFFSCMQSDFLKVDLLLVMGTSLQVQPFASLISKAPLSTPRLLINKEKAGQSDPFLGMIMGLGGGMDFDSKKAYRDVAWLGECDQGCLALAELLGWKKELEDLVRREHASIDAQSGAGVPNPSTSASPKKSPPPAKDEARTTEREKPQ

[3] = system: pRb phosphorylation at Ser807/Ser811; experiment: Western blot on MCF-7 cells, pRb phosphorylation; assay type: cell-based; details: 24 h, 50 μM
MCF-7 cells = experiment: proliferative analysis / cell viability assay on MCF-7 cells; assay type: cell-based; details: 30 μM, 0-72 h
H3-K9 acetylation = experiment: Western blot on MCF-7 cells, acetylation status of H3-K9; assay type: cell-based; details: 24 h, concentrations up to 50 μM

Compound | p53 acetylation at lysine 382 [1] | cell cycle phase in which cells accumulate [2] | acetyl-α-tubulin accumulation (acetyl-α-tubulin) | other results
O=C(Nc1cccc(Br)c1)c1cccc(S(=O)(=O)N2CCCCCC2)c1 [AK-7] | moderately induce p53 acetylation at lysine 382 | increase in cells primarily in G2/M phase | no significant effect | –
NC(=O)c1ccc2c(c1)CCc1cc([N+](=O)[O-])ccc1N2 [Compound 8] | – | high number of cells to accumulate at G2/M phase | substantial accumulation of acetyl-α-tubulin | selectivity for SIRT2 over SIRT1 (SIRT2): more than 30 fold; pRb phosphorylation at Ser807/Ser811 [3]: impede pRb phosphorylation at Ser807/Ser811; antiproliferative effect (MCF-7 cells): antiproliferative activity; also recorded: abolished cell proliferation completely; acetylation of α-tubulin (acetyl-α-tubulin; concentrations up to 50 μM): induce hyperacetylation of α-tubulin; acetylation levels of H3-K9 (H3-K9 acetylation): without increasing the acetylation levels of H3-K9
CC(C)(C)NS(=O)(=O)c1ccc2c(c1)Nc1ccccc1CC2 [Compound 20] | – | – | – | selectivity for SIRT2 over SIRT1 (SIRT2): more than 30 fold
CN1c2ccc(C(N)=O)cc2CCc2cc([N+](=O)[O-])ccc21 [Compound 29] | – | – | – | loss of SIRT2 potency relative to compound 8 (SIRT2; N-methyl derivative vs 8): 4 fold
NC(=O)C1CCCc2c1[nH]c1ccc(Cl)cc21 (stereo not drawn) [EX-527] | – | accumulate predominantly in G1 | – | reduction of cell proliferation relative to DMSO vehicle control (MCF-7 cells): approximately 50%
CC(C(=O)Nc1cccc(/N=C/c2c(O)ccc3ccccc23)c1)c1ccccc1 (stereo not drawn) [Salermide] | moderately induce p53 acetylation at lysine 382 | increase in cells primarily in G2/M phase | slight increase in acetyl-α-tubulin | antiproliferative effect (MCF-7 cells): abolished cell proliferation completely
CC(NC(=O)c1ccccc1/N=C/c1c(O)ccc2ccccc12)c1ccccc1 (stereo not drawn) [Sirtinol] | moderately induce p53 acetylation at lysine 382 | accumulate predominantly in G1 | no significant effect | –
